Measurements pooled from the literature.
Protocols differ between the studies behind these lines.
Target: Histamine H1 receptor (HRH1, Homo sapiens, UniProt P35367)

SMILES | assay | setting | quantity | value
CC(C)N1CCC[C@H]1CNC(=O)c1cn(C2CCCC2)c(=O)c2c1c1ccccc1n2C | ligand displacement, radioligand | 10 µM | inhibition | 22%
Cc1c(N2CCNCC2)nc2ccc(Br)cc2c1C(=O)NC[C@H](CCC(=O)O)c1ccccc1Cl | ligand displacement | 10 µM | inhibition | 17.5%
Clc1ccc2c(C3CCN(CCc4c[nH]c5ccccc45)CC3)c[nH]c2c1 | ligand displacement, radioligand | 10 µM | inhibition | 100%
COc1ccc(S(=O)(=O)N2CCCCC2)cc1C | ligand displacement, radioligand | 10 µM | inhibition | < 30%
COCc1c(-c2cc3cc(C)cc(OC)c3s2)c2c(N)ncnn2c1CN1CCNC(=O)C1 | ligand displacement, radioligand | 10 µM | inhibition | 26%
C[C@H](C(=O)N[C@H]1COc2ccccc2[C@@H]1S(C)(=O)=O)c1ccc(F)cc1 | cell-free assay | 10 µM | inhibition | -5%
N#CC1(c2ccccn2)CCN(Cc2cc(C(=O)O)c(=O)n3ccccc23)CC1 | cell-free assay | 10 µM | inhibition | 28.4%
CCN(CC)CCCC[C@H](NC(=O)[C@H](CC(C)C)NC(=O)[C@H](C)NC(=O)[C@H](Cc1ccccc1)NC(=O)c1ccc(C(C)(C)C)cc1)C(=O)N[C@@H](CO)C(=O)OC | ligand displacement, radioligand | 10 µM | inhibition | -6%
CN1CCC(C(c2ccccc2)c2ccccc2)CC1 | binding |  | kon | 3.33e+06 M⁻¹ s⁻¹
c1ccc(C(NCCNC(c2ccccc2)c2ccccc2)c2ccccc2)cc1 | cell-free assay | 10 µM | inhibition | 81%
Nc1ncc(-c2nc(N3CCOCC3)nc(N3CCOCC3)n2)c(C(F)F)n1 | cell-free assay, radioligand | 10 µM | remaining signal | 99.1%
COc1ccc(C(=O)NCc2cc(C(C)C)no2)cc1OC1CCN(C)CC1 | ligand displacement, radioligand | 10 µM | inhibition | 37%
CC(Cc1ccccc1)NCCn1cnc2c1c(=O)n(C)c(=O)n2C (stereo not shown) | ligand displacement, radioligand | 10 µM | inhibition | 12%
